The values that follow come from ChEMBL document CHEMBL3739417, “Synthesis and biological evaluation of novel 4,5-disubstituted 2H-1,2,3-triazoles as cis-constrained analogues of combretastatin A-4” (2015).

Holding throughout (format): functional
Test [1] can be described thus: Growth inhibition of human SF539 cells after 48 hrs by sulforhodamine B assay. Particulars: SF-539, 48 h; for LC50 (concentration giving 50% cell kill): read-out: LD50. A digest of the protocol:
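NCI-60 sulforhodamine B screen. Compounds were first tested at a single dose of 10⁻⁵ M; hits, defined as ≥60% growth inhibition in at least eight lines, went on to a five-concentration dose–response. SRB optical density was read before and 48 h after exposure to compound or vehicle. Percentage growth was calculated from OD.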
For orientation: Sulforhodamine B stains cellular protein and so reports cell mass.

Test [2] in a line: Growth inhibition of human MOLT4 cells after 48 hrs by sulforhodamine B assay. Particulars: MOLT-4, 48 h; for CC50: read-out: LD50 (the source's name). A digest of the protocol: (§1)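 NCI-60 panel screen by SRB assay (Rubinstein method). Percentage growth taken from optical density of SRB colour, read before and 48 hrs after exposure to compound or vehicle control. All analogues first screened at 10^-5 M. Analogues giving 60% growth inhibition at that level in at least eight lines then went to a five-concentration dose-response study.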

Test [3] can be described thus: Growth inhibition of human Hs 578T cells after 48 hrs by sulforhodamine B assay. Particulars: for CC50: read-out: LD50 (the source's name). A digest of the protocol: as §1
Test [4] in a line: Growth inhibition of human OVCAR4 cells after 48 hrs by sulforhodamine B assay. Particulars: OVCAR-4, 48 h; for LC50 (concentration killing 50% of cells): read-out: LD50. A digest of the protocol: as §1
The nature of test [5]: Growth inhibition of human UACC62 cells after 48 hrs by sulforhodamine B assay. Particulars: UACC-62, 48 h; for CC50: read-out: LD50 (the source's name). In a few lines:
as §1

Test [6] is described as follows: Growth inhibition of human UO31 cells after 48 hrs by sulforhodamine B assay. Particulars: UO-31, 48 h; for LC50 (concentration killing 50% of cells): read-out: LD50. In a few lines:
as §1

The nature of test [7]: Growth inhibition of human SW620 cells after 48 hrs by sulforhodamine B assay. Particulars: SW-620, 48 h. A digest of the protocol: as §1
The subject of another test is SK-MEL-28. Kind of test: Growth inhibition of human SK-MEL-28 cells after 48 hrs by sulforhodamine B assay. Particulars: SK-MEL-28, 48 h; for CC50: read-out: LD50 (the source's name). A digest of the protocol:
as §1

For the next test, the system named is M14. Kind of test: Growth inhibition of human M14 cells after 48 hrs by sulforhodamine B assay. Particulars: M14, 48 h; for CC50: read-out: LD50 (the source's name). In a few lines: as §1

Bounds are passed on as bounds.

One may read the GI50 as the concentration giving 50% growth inhibition. As for `COc1cc(-c2n[nH]nc2-c2ccc3c(c2)OCO3)cc(OC)c1OC`, the GI50 is 0.18 µM in [1]; 0.57 µM in [2]; 0.44 µM in test [3]; 0.08 µM in [4]; above 100 µM in test [5]; 0.66 µM in test [6]. In addition, the GI50 in test [7] stood at 0.11 µM; in the test with SK-MEL-28 it was 0.24 µM. In addition, in test [1], the LC50 (concentration giving 50% cell kill) is above 100 µM. The CC50 (in [2]; in [3]; in test [5]; in the test on SK-MEL-28) was above 100 µM each time. The LC50 (concentration killing 50% of cells) in [4] and in [6] was above 100 µM each time. Further, the LD50 (concentration killing 50% of cells) in test [7] is above 100 µM.

In the case of `COc1cc(-c2n[nH]nc2-c2ccc3ccccc3n2)cc(OC)c1OC`, the GI50 in test [1] was 0.02 µM; in test [2], 0.068 µM; in test [4] it was 0.077 µM; in [5] it was 0.157 µM; in test [6] it was 0.092 µM; in the test on M14, 0.022 µM. For the same compound, the GI50 in test [7] is 0.041 µM; in the test on SK-MEL-28, above 100 µM. Also, the LC50 (concentration giving 50% cell kill) in test [1] was above 100 µM. In addition, the CC50 (in [2]; in test [5]; with M14; with SK-MEL-28) was above 100 µM throughout. In addition, the LC50 (concentration killing 50% of cells) in [4] and in [6] was above 100 µM each time. Further, the LD50 (concentration killing 50% of cells) in test [7] is above 100 µM.

For the compound `COc1ccc(-c2n[nH]nc2-c2cc(OC)cc(OC)c2)cc1`, the GI50 is 0.014 µM in test [1]; 0.048 µM in test [2]; 0.041 µM in test [3]; below 0.01 µM in [5]; 0.02 µM in test [6]; below 0.01 µM in the test on M14. The compound also registered a GI50 in test [7] of 0.03 µM. Besides, the LC50 (concentration giving 50% cell kill) in [1] is above 100 µM. Also, the CC50 (in [2]; in [3]; in test [5]; in the test on M14) was above 100 µM throughout. Besides, the LC50 (concentration killing 50% of cells) in test [6] is above 100 µM. Further, in test [7], the LD50 (concentration killing 50% of cells) is above 100 µM.

Broadly, the TGI is the concentration at which net growth stops. High values mean lower sensitivity of the cells, low ones greater sensitivity of the cells. As for `COc1ccc(-c2nn[nH]c2-c2cc(OC)c(OC)c(OC)c2)cc1`, the GI50 is below 0.01 µM in [1]; 0.012 µM in test [2]; below 0.01 µM in [3]; below 0.01 µM in test [4]; below 0.01 µM in [6]; below 0.01 µM with M14. This compound yielded a GI50 in test [7] below 0.01 µM. The TGI in test [1] is below 0.01 µM. Besides, the LC50 (concentration giving 50% cell kill) in test [1] was above 100 µM. Besides, the CC50 (in test [2]; in test [3]; with M14) was above 100 µM in each case. Further, the LC50 (concentration killing 50% of cells) in test [4] and in test [6] was above 100 µM in each case. The same compound returned an LD50 (concentration killing 50% of cells) in [7] above 100 µM.

Consider `Clc1ccc(-c2n[nH]nc2-c2ccccn2)c(Cl)c1`, for which the GI50 in test [2] amounted to 4.23 µM; in test [3], 11.6 µM; in test [4] it was 3.04 µM; in test [5], 3.35 µM; in test [6], 6.84 µM; in the test on M14, 14.3 µM. Moreover, the GI50 in [7] was 4.4 µM; with SK-MEL-28, 5.39 µM. For the same compound, the CC50 (in [2]; in test [3]; in test [5]; with M14; with SK-MEL-28) was above 100 µM in each case. The LC50 (concentration killing 50% of cells) in [4] and in test [6] was above 100 µM each time. This compound also came in with an LD50 (concentration killing 50% of cells) in test [7] above 100 µM.

For the compound `COc1cc(-c2n[nH]nc2-c2ccc3c(c2)OCCO3)cc(OC)c1OC`, the 50% growth inhibitory concentration (GI50) in test [1] is below 0.01 µM; in [2] it was 0.04 µM; in [3], 0.668 µM; in test [4] it was 0.034 µM; in [5], above 100 µM; in [6], below 0.01 µM. Besides, the GI50 was below 0.01 µM in the test with M14, below 0.01 µM in test [7] and above 100 µM in the test with SK-MEL-28. In addition, the LC50 (concentration giving 50% cell kill) in [1] was above 100 µM. For the same compound, the CC50 (in [2]; in test [3]; in [5]; in the test on M14; in the test with SK-MEL-28) was above 100 µM each time. Moreover, the LC50 (concentration killing 50% of cells) in test [4] and in test [6] was above 100 µM in each case. In test [7], this compound had an LD50 (concentration killing 50% of cells) above 100 µM.
